Assay results as given in PMC9978883 (Molecular Cancer Therapeutics, 2023).

Columns and labels:
VCaP = experiment: Cell proliferation; format: cell-based, human; conditions: for IC50: Homo sapiens, VCaP, 72 h, read-out: Growth inhibitory IC50, VCaP
PC3 = experiment: Cell proliferation; format: cell-based; conditions: Homo sapiens, PC-3, 72 h, read-out: Growth inhibitory IC50, PC3
LNCaP = experiment: Cell proliferation; format: cell-based; conditions: Homo sapiens, 72 h, read-out: Growth inhibitory IC50, LNCaP
DU145 = experiment: Cell proliferation; format: cell-based; conditions: Homo sapiens, DU-145, 72 h, read-out: Growth inhibitory IC50, DU145
WPMY = experiment: Cell proliferation; format: cell-based; conditions: Homo sapiens, 72 h, read-out: Growth inhibitory IC50, WPMY
VCaP cells [1] = experiment: Cell necrosis and apoptosis, PI/Hoechst 33342 flow cytometry; format: cell-based, human
AIF = AIF Western blot in VCaP cells; format: cell-based, human
γ-H2A.X = γ-H2A.X Western blotting in VCaP cells; format: cell-based, human
cleaved PARP1 = experiment: Western blotting for cleaved PARP1 in VCaP cells; format: cell-based, human
ERG = molecular target: T1, ERG (Homo sapiens, UniProt P11308); experiment: Surface plasmon resonance, ERG; format: binding; conditions: SPR
T1 sequence (P11308 1-479): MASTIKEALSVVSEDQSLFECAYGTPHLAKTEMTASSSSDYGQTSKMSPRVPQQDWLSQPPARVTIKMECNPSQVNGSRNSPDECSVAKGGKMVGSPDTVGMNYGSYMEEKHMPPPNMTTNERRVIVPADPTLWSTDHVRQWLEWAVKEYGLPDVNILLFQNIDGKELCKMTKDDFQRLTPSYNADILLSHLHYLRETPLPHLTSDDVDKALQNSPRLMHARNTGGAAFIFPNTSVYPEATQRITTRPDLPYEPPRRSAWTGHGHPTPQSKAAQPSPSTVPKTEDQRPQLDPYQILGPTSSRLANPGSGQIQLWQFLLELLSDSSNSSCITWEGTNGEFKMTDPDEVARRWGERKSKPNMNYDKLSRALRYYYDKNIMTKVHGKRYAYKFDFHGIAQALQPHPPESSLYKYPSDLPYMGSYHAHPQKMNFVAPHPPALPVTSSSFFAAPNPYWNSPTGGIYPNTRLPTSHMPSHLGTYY

STAT3 = STAT3 (Homo sapiens, UniProt P40763); experiment: Surface plasmon resonance, STAT3; format: binding
STAT3, sequence (P40763 whole entry): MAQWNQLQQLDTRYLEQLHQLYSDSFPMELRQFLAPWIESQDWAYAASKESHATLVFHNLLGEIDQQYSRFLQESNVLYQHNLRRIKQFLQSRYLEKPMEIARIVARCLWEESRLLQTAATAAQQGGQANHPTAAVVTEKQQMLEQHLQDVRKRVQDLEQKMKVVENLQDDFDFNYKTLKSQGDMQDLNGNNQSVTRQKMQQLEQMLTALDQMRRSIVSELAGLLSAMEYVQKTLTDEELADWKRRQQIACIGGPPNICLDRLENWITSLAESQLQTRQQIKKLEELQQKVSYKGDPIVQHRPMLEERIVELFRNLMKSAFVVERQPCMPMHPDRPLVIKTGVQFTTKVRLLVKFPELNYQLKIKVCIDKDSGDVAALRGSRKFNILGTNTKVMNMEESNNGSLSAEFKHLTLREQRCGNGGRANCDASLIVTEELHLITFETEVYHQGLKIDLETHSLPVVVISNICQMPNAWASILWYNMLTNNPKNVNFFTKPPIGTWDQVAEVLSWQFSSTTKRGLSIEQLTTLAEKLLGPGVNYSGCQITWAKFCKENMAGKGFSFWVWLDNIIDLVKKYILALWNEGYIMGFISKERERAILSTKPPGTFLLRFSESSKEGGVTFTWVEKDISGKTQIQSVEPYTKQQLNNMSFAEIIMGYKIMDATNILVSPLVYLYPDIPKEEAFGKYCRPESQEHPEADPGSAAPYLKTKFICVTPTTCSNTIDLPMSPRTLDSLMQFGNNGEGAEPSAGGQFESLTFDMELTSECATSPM

ALDH1 = molecular target: T2, ALDH1 (Homo sapiens, UniProt P00352); experiment: Surface plasmon resonance, ALDH1; format: binding
T2 sequence (P00352 1-501): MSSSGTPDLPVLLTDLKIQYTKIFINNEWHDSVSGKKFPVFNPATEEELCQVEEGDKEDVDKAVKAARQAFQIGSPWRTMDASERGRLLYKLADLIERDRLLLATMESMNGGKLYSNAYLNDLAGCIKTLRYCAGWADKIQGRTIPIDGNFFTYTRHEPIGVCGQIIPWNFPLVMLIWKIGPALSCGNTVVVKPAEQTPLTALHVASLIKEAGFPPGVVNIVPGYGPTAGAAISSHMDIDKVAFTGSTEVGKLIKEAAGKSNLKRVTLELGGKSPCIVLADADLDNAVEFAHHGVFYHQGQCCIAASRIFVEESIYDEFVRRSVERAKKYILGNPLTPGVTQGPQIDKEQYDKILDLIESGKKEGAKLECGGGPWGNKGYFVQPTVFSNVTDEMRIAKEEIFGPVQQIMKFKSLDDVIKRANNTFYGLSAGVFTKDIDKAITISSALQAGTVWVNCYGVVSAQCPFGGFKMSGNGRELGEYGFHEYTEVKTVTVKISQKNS

DU145 vector = experiment: Cell proliferation on DU145 vector control cells; format: cell-based; conditions: Homo sapiens, DU-145, read-out: IC50, DU145 vector
VCaP cells [2] = experiment: Cell-cycle determination by flow cytometry; format: cell-based, human; conditions: 5, 10, or 20 μmol/L, 24 hours
VCaP xenograft tumors = experiment: VCaP xenograft in male SCID mice; format: in vivo
Summary of the method: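 Male SCID mice were implanted subcutaneously on the left abdomen with 4 × 10^6 VCaP cells. At about 100 mm3, mice were randomised, six per group. Dosing was 75 mg/kg i.p. once daily or 37.5 mg/kg by gavage twice daily; controls got solvent i.p. Plasma ALT and AST were measured by kit every 7 days. Endpoint was tumour volume >2 cm3. Data are mean ± SD, Dunnett test versus control.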

[3] = molecular target: T3, interaction between ERG and PARP1 (Homo sapiens, UniProt P11308); format: cell-based; conditions: 0.5 or 1 μmol/L, 2 hours, DU145-ERG
T3 sequence (P11308 1-479): T1 sequence (P11308 1-479)

AIF mRNA = experiment: RT-qPCR for AIF mRNA on VCaP cells; format: cell-based, human; conditions: 2 or 5 μmol/L, 12 or 24 hours
[4] = NFZ-treated groups, every 7 days

SMILES | IC50 (VCaP) [µM] | IC50 (PC3) [µM] | IC50 (LNCaP) [µM] | IC50 (DU145) [µM] | IC50 (WPMY) [µM] | also measured
CCN(CC)C(=S)SSC(=S)N(CC)CC [Disulfiram] | > 30 | 27 ± 2 | 33 ± 3.11 | 22.6 ± 2.93 | 23.3 ± 0.49 | 
O=C(N/N=C/c1ccc([N+](=O)[O-])o1)c1cc([N+](=O)[O-])cc([N+](=O)[O-])c1O [Nifursol] | > 30 | > 30 | > 30 | > 30 | > 30 | 
CC(=O)c1cc2c(o1)C(=O)c1ccccc1C2=O [Napabucasin] | 0.23 ± 0.05 | 0.29 ± 0.07 | 0.23 ± 0.08 | 0.16 ± 0.05 | 0.25 ± 0.01 | 
CSCC1CN(/N=C/c2ccc([N+](=O)[O-])o2)C(=O)O1 (stereo not shown) [Nifuratel] | 13.9 ± 1.12 | 3.87 ± 0.35 | > 30 | 27.7 ± 1.11 | 26.6 ± 0.13 | 
O=C(c1cc(Cc2n[nH]c(=O)c3ccccc23)ccc1F)N1CCN(C(=O)C2CC2)CC1 [Olaparib, olaparib] |  |  |  |  |  | Effect of olaparib on NFZ-mediated growth inhibition (VCaP; 5 μmol/L NFZ with 20 μmol/L olaparib): completely abrogated the inhibitory effects of NFZ; Effect of olaparib on NFZ-mediated growth inhibition (VCaP; 5 μmol/L NFZ with 0.5, 1.0, or 20 μmol/L OLP): blocked NFZ-mediated growth inhibition; Effect of olaparib on NFZ-induced necrotic cells (Q1 and Q2) (VCaP cells [1]; olaparib and NFZ combination group versus NFZ): reduced the number of necrotic cells; Effect of olaparib on NFZ-induced AIF release (AIF; 10 μmol/L olaparib with NFZ): reduced; Effect of olaparib on NFZ-induced γ-H2A.X (γ-H2A.X; 10 μmol/L OLP with NFZ): counteracted this effect of NFZ; Effect of olaparib on NFZ-induced PARP1 cleavage (cleaved PARP1; 10 μmol/L OLP with NFZ): not altered
CC1CS(=O)(=O)CCN1/N=C/c1ccc([N+](=O)[O-])o1 (stereo not shown) [Nifurtimox] | > 30 | > 30 | > 30 | > 30 | > 30 | 
O=C(N/N=C/c1ccc([N+](=O)[O-])o1)c1ccc(O)cc1 [NFZ, Nifuroxazide] | 2.65 ± 0.08 | 3.62 ± 0.51 | 13.4 ± 2.66 | 5.12 ± 0.63 | 4.53 ± 0.12 | Binding pattern with ERG (ERG): fast binding and fast dissociation; Kd (STAT3): 22.8 µM; Binding pattern with STAT3 (STAT3; SPR): fast binding/fast dissociation; Kd (ALDH1): 22.2 µM; Binding pattern with ALDH1 (ALDH1; SPR): fast binding/fast dissociation; IC50 (DU145 vector): 7.68 ± 0.211 µM; Proportion of cells in the G1–G0 phase (VCaP cells [2]): increased with the increasing NFZ concentrations; Dead cells along the PI axis (Q1 and Q2) (VCaP cells [1]; 5, 10, or 20 μmol/L, VCaP): significantly higher than that in the DMSO group; Plasma ALT (VCaP xenograft tumors; [4]): fluctuated within a normal range; Plasma AST (VCaP xenograft tumors; [4]): fluctuated within a normal range; Weight loss of mice (VCaP xenograft tumors; NFZ-treated versus vehicle): significantly less than that of mice treated with vehicle; Toxicity by observation (VCaP xenograft tumors; gavage or i.p.): did not show obvious toxicity; Amount of PARP1 bound to ERG [3]: reduced the amount of PARP1 bound to ERG; AIF mRNA expression (AIF mRNA): increased the expression of AIF; AIF protein (AIF; 2 or 5 μmol/L, within 30 minutes, VCaP): rapidly released AIF; γ-H2A.X expression (γ-H2A.X; 2 or 5 μmol/L, different times, VCaP): increased; PARP1 cleavage (cleaved PARP1; 2 or 5 μmol/L, VCaP): increased PARP1 cleavage; Reduction of NFZ inhibition on DU145-ERG by addition of olaparib (DU145-ERG; 10 μmol/L OLP): at least 10 fold; Difference in IC50 between DU145-ERG and DU145 vector (DU145-ERG; p < 0.0001): at least sevenfold
